# Assay outcomes (PubChem BioAssay)
# This is a sample that favours compounds with a hit; in the whole collection about 2.3% have one here.
# TAAR1 agonist: human TAAR1 agonism; Q96RJ0; CHO RD-HGA16 TAAR1, Fluo-8 calcium fluorescence; vehicle wells 0%, saturating PEA agonist 100%; activation, % at 3 µM; actives 0.99% (n = 360,000); AID 624467;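 active = activation above the mean activation of all test compounds in the run plus 3 SD, cut at about 38% in these data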
# Target sequence (Q96RJ0 whole entry, looked up): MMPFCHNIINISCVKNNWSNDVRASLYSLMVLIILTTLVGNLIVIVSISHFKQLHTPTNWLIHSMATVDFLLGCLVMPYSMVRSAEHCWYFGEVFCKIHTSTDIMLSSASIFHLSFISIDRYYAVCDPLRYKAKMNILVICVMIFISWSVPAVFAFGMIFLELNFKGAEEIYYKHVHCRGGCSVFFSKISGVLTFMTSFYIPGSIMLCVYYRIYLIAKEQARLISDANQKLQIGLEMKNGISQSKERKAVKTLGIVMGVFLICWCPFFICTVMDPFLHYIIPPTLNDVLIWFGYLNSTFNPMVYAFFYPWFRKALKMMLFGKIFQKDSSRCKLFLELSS
#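 System: CHO-derived RD-HGA16 cells with stable Gα16 and human TAAR1. Times: 17-24 h plating, Fluo-8 75 min 37 °C, 30 min RT. Measured by: calcium-sensitive Fluo-8 signal, excitation 470-495, emission 515-575 nm. Read-out basis: % activation relative to PEA EC100 response. Control set: DMSO and PEA EC100. Repeats: no replicates (n 1).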
# OXTR ag: agonists of human oxytocin receptor. CHO-OTR cells, Fluo-8 calcium fluorescence; normalized: DMSO 0%, oxytocin 100%. activation, % at 3 µM. actives 0.32% (n = 320,000);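 active = activation above the mean of all tested compounds plus 3 SD, cutoff set per screening run, cut at about 20% in these data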;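 note: peak over basal fluorescence ratio from a 100 s FLIPR kinetic read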
# TAAR1 antag: human TAAR1 antagonism. Q96RJ0. CHO RD-HGA16 TAAR1, Fluo-8 calcium fluorescence, antagonist. inhibition, % at 3 µM. actives 1.5% (n = 360,000);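 active = inhibition above a per-plate cutoff, the mean inhibition of test compounds on that plate plus 3 SD, cut at about 49% in these data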;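 note: 0% = DMSO plus EC80 beta-PEA response and 100% = DMSO alone without agonist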
#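 System: RD-HGA16 CHO cells with stable hTAAR1 and Gα16 | Probe or stimulus: EC80 β-phenethylamine stimulus | Dosing: 3 µM, single point | Times: Dye loading 75 min at 37 °C, then 30 min room temperature | Measured by: Fluo-8 calcium-sensitive fluorescence | Read-out basis: % inhibition of agonist calcium response | Replicates: n of 1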
# V1aR counter: activates human V1a receptor in oxytocin agonist counter-screen; P37288; CHO-V1R cells, Fluo-8 calcium fluorescence, agonist mode; 0% DMSO, 100% 3 nM vasopressin; activation, % at 3 µM; actives 0.25% (n = 320,000); AID 2797;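 active = activation above the mean activation of all tested compounds plus 3 SD, per screening run, cut at about 20% in these data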;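 note: signal is peak over basal fluorescence ratio across a 100 second FLIPR read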
# Target sequence (P37288 whole entry, looked up): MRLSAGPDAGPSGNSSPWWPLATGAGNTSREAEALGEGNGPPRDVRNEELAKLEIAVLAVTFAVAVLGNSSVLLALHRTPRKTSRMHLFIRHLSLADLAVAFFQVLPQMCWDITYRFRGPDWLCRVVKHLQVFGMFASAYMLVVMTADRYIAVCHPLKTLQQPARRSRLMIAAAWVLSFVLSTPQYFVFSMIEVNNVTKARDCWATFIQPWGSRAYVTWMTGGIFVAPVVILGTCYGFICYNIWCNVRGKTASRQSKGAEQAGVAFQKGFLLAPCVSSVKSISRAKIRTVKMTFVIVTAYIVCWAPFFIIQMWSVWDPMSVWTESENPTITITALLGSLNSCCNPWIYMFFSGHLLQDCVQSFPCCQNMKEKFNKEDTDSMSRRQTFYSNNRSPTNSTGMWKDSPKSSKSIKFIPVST
# OXTR potentiate: potentiators of human oxytocin receptor; CHO-OTR cells, Fluo-8 calcium fluorescence, potentiator mode; 0% = oxytocin EC15, 100% = EC100; activation, % at 3 µM; actives 0.061% (n = 320,000); AID 2445;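 active = activation above that plate's cutoff, the mean activation of tested compounds plus 3 SD, cut at about 6.6% in these data, passing the limit was not always enough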;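 note: 100% uses oxytocin at 75 nM as the full agonist control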
#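 Assay system: CHO cell line stably expressing human OTR. Reagent: EC15 oxytocin agonist. Dosing: single dose, 3.0 µM nominal final compound concentration. Timing: compound 6 min at room temperature before oxytocin, 100 s read. Signal: kinetic Fluo-8 calcium fluorescence. Controls: oxytocin EC15 low and EC100 high.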
# nonsel antag count: nonselective antagonist in TAAR1 antagonist counter-screen; shares compounds with TAAR1 antag; counterscreen cell line, calcium fluorescence, antagonist mode; inhibition, % at 3 µM; actives 77% (n = 2,400); AID 651780; in the data active = inhibition above about 22%;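 note: CHO-Ga16 host cells stimulated with ATP at an EC80 level; 0% = agonist EC80 plus vehicle and 100% = vehicle without agonist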
# TAAR1 antag conf: confirmation of human TAAR1 antagonists | actives 40% (n = 2,400) | TAAR1-expressing cells, fluorescence antagonist read-out | inhibition, % at 3 µM | shares compounds with TAAR1 antag; in the data active = inhibition above about 49%;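 note: CHO-Ga16 host cells challenged with agonist PEA near its EC80; 0% = agonist at EC80 plus vehicle and 100% = vehicle with no agonist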
# Ga16 ag counter: nonselective Ga16 agonist in TAAR1 antagonist counter-screen. Ga16-expressing cells, calcium fluorescence, agonist counterscreen. shares compounds with TAAR1 antag. activation, % at 3 µM. actives 18% (n = 2,400); in the data active = activation above about 12%;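 note: 0% = vehicle wells and 100% = saturating stimulus response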
# TAAR1 ag count: activates human TAAR1 in antagonist counter-screen. shares compounds with TAAR1 antag. activation, % at 3 µM. hTAAR1 cell line, fluorescence activation, agonist mode. AID 651955. actives 2% (n = 2,400); in the data active = activation above about 37%;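 note: CHO cells stably expressing TAAR1 with calcium dye readout; 0% = DMSO vehicle and 100% = full agonist response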
# Starred values were filed as active, the others as inactive; / = not tested or not shown.
SMILES,TAAR1 agonist,OXTR ag,TAAR1 antag,V1aR counter,OXTR potentiate,nonsel antag count,TAAR1 antag conf,Ga16 ag counter,TAAR1 ag count
O=C(Nc1ccc(C(=O)O)cc1)/C(=C\C=C\c1ccccc1)NC(=O)c1ccccc1Cl,2.7,0.1,58.2*,1.1,-3.6,22.6*,29.6,6.2,6.4
COc1ccc(C(=O)OCC(=O)NCCN2C(=O)CSC2=O)cc1[N+](=O)[O-],2.5,0.0,-26.7,0.2,-2.1,/,/,/,/
Cc1ccc(S(=O)(=O)N2CCN(C(=O)c3cc(C4CC4)nn3-c3ccccc3)CC2)cc1,-0.3,/,2.8,/,/,/,/,/,/
Cc1cc(OCC(=O)OCC(=O)Nc2cc(S(=O)(=O)N3CCOCC3)ccc2Cl)ccc1Cl,17.1,14.9,63.7*,12.4,-10.3,35.8*,42.8,13.7*,11.9
CCOc1ccc(NC(=O)CN(C)C(=O)c2cccnc2Sc2ccc(Cl)cc2)cc1OCC,0.3,-1.6,-20.8,-0.3,-12.4,/,/,/,/
Cc1cc(C)cc(OCC(=O)Nc2cccc(-c3nc4ncccc4o3)c2)c1,7.5,0.2,70.4*,0.4,-9.1,30.8*,58.0*,9.5,13.1
N=c1c2c(ncn1CCN1CCOCC1)Oc1cc(O)ccc1C2c1ccccc1 (centres undefined),17.5,4.2,75.2*,6.0,-9.6,22.1*,39.7,7.9,10.5
CCN1C(=O)C2(C(C#N)=C(N)Oc3n[nH]c(-c4ccc(Cl)cc4)c32)c2ccccc21 (centres undefined),0.6,1.4,-10.5,-0.1,-0.5,/,/,/,/
CC(C)(O)C#Cc1cccc(-c2nc(C(=O)NCCCN3CCOCC3)cc3c2[C@H](CCO)N(S(=O)C(C)(C)C)C3)c1 (some centres undefined),0.8,/,-5.7,/,/,/,/,/,/
NC(=O)c1nsc(C(=O)N(Cc2ccco2)C(C(=O)NCc2ccccc2)c2ccc(O)cc2)c1N (centres undefined),24.2,1.1,71.5*,4.6,-13.2,35.2*,56.9*,10.3,11.6
O=C(COC(=O)c1ccc(O)cc1)Nc1cc(S(=O)(=O)N2CCCCCC2)ccc1Cl,13.5,/,61.9*,/,/,38.1*,52.4*,9.7,14.5
O=C(CN1CCOCC1)Nc1ccc(OCc2ccccc2)cc1,1.8,2.9,3.1,1.4,-7.0,/,/,/,/
O=C1c2cc(F)ccc2OC2(CCNCC2)C12CC(c1ccccc1)=NO2 (centres undefined),21.3,9.4,29.1,4.2,-16.6,/,/,/,/
O=C(Nc1cccc(-c2csc(Nc3ccccc3)n2)c1)c1ccccc1,10.2,-1.3,64.5*,-1.1,-10.8,27.8*,33.4,1.6,-0.3
CCCN(CC(=O)Nc1ccccc1OC)C(=O)CCC(=O)c1ccc(Cl)s1,-3.2,-2.4,1.0,-0.2,-6.8,/,/,/,/
CCOc1ccc(S(=O)(=O)N2CCC(C(=O)NCc3ccccn3)CC2)cc1,0.2,0.4,-11.3,1.1,-3.8,/,/,/,/
O=C(Nc1ccccc1N1CCOCC1)c1cc(-c2ccncc2)nc2ccccc12,16.2,-1.3,63.4*,-0.5,1.2,27.1*,43.6,7.9,8.5
CCN(CC)S(=O)(=O)c1cc(NC(=O)c2ccccc2OCc2c(C)noc2C)ccc1C,2.9,/,63.6*,/,/,24.3*,44.0,2.6,-1.8
O=C1CCC(C(=O)N2CCC(CO)(Cc3ccc(Cl)cc3)CC2)=NN1,8.1,0.0,6.8,1.0,1.4,/,/,/,/
OC1CCC(Nc2ccn3nc(-c4cccc(Cl)c4)cc3n2)CC1 (centres undefined),10.7,/,-14.6,/,/,/,/,/,/
Cc1cc(-c2cc(NC(=O)Cc3c[nH]c4ccccc34)ccc2Nc2cccnc2)ccc1F,9.4,/,62.9*,/,/,26.8*,34.7,4.9,0.3
CC(N)=Nc1ccc([N+](=O)[O-])cc1,1.4,0.5,-35.5,-0.4,-4.4,/,/,/,/
COc1ccc(S(=O)(=O)N(C)C)cc1NC(=O)C1CCN(c2ncnc3sc(C)c(C)c23)CC1,11.1,/,21.6,/,/,/,/,/,/
c1ccc(-c2nc(SCc3nc4ccccc4[nH]3)c3oc4ccccc4c3n2)cc1,2.1,0.2,54.3*,0.4,-4.6,18.4,15.0,1.0,-1.8
CCC(=O)N1CCN(c2ccccc2NC(=O)c2ccc(-c3cccc([N+](=O)[O-])c3)o2)CC1,12.2,-2.5,55.3*,-1.6,-11.7,25.9*,49.8*,6.1,2.4
SMILES,TAAR1 agonist,OXTR ag,TAAR1 antag,V1aR counter,OXTR potentiate,nonsel antag count,TAAR1 antag conf,Ga16 ag counter,TAAR1 ag count
CC(C)[C@H](NC(=O)N1CCn2c1nc1ccccc12)C(=O)N[C@@H](C(=O)O)c1ccccc1,0.0,0.1,-1.2,-0.1,0.3,/,/,/,/
O=C(CSc1nnc(CNC(=O)c2ccc(F)cc2)o1)NCc1ccc2c(c1)OCO2,0.1,-0.8,-14.6,-0.4,-4.5,/,/,/,/
CSc1nc(N)c2c(n1)N(C)C=NS2(=O)=O,0.9,/,-18.7,/,/,/,/,/,/
CCOCCCn1c(SCc2nc3ccccc3s2)nc2ccccc2c1=O,11.7,-0.5,49.0*,-0.4,-3.6,18.9,38.2,6.3,23.3
CN(C)S(=O)(=O)c1cc(NC(=O)COC(=O)CC2Sc3ccccc3NC2=O)ccc1Cl (centres undefined),21.8,5.5,62.2*,4.6,-8.4,31.2*,37.8,9.5,4.9
O=C(NNS(=O)(=O)c1ccccc1Cl)c1nn(-c2ccc(F)cc2)ccc1=O,0.0,0.3,-24.0,0.3,-7.3,/,/,/,/
NC(=O)c1c(N)[nH]c(C(=O)c2ccccc2)c1-c1ccc(Br)cc1,3.6,/,-0.8,/,/,/,/,/,/
Cc1cc(C)c(OCC(=O)Nc2ccccc2N2CCCCC2)c(C)c1,3.6,-0.7,-24.7,-0.3,2.1,/,/,/,/
CC(C)(C)NC(=O)COC(=O)c1ccccc1OCC(=O)Nc1ccc(Br)cc1,10.2,-1.4,51.0*,0.2,-6.2,23.8*,42.6,8.8,8.5
COc1cccc(Nc2nc(-c3sc(NC(=O)c4ccco4)nc3C)cs2)c1,16.3,-1.2,52.4*,-0.4,-4.8,21.6*,29.5,5.2,14.3
O=C(NCc1ccccc1)C(c1ccccc1)N(C(=O)c1csnn1)c1ccccc1 (centres undefined),10.6,-0.9,62.0*,-0.3,-17.4,26.6*,48.6*,6.7,5.1
O=C1c2ccccc2C(=O)N1CCc1nc(-c2ccc(Cl)cc2)no1,18.6,1.1,63.4*,3.6,-14.3,28.6*,37.3,5.7,2.0
